# Source: ChEMBL document CHEMBL4689842, “EUbOPEN Chemogenomics Library wave 1” (2021)
# Values joined by “and” are separate entries in the source; they are usually repeats but may differ in a detail not shown here. Equal entries are not always repeated.
# System: HEK-293T
# Assay: Multiplex assay against HEK293T;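 as to Population Tubulin-Different-Phenotype (%): share of the cells with healthy nuclei that show this phenotype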
# Type: toxicity, cell-based
# Conditions: human
# How it was run: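 Hoechst33342, BioTracker Green Microtubule Cytoskeleton Dye, MitoTracker Red and Annexin V Alexa Fluor 680 were added to live cells at seeding, and imaging on a CQ1 microscope at 37°C and 5% CO2 followed compound addition. Gating by CellPathfinder machine learning separated cells into Hoechst high-intensity objects or normal cells, then normal cells into healthy, pyknosed or fragmented nuclei, then pyknosed cells into mitotic or apoptotic. Per cents of healthy-nucleus cells are reported for the tubulin, mitochondrial-mass and membrane-permeability phenotypes.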
# [1] = 12 h, 1 µM, compound concentration 1 uM, replicate 1
# [2] = 12 h, 1 µM, compound concentration 1 uM, replicate 2
# [3] = 12 h, 10 µM, compound concentration 10 uM, replicate 1
# [4] = 12 h, 10 µM, compound concentration 10 uM, replicate 2
# [5] = 24 h, 1 µM, compound concentration 1 uM, replicate 1
# [6] = 24 h, 1 µM, compound concentration 1 uM, replicate 2
# [7] = 24 h, 10 µM, compound concentration 10 uM, replicate 1
# [8] = 24 h, 10 µM, compound concentration 10 uM, replicate 2
# [9] = 48 h, 1 µM, compound concentration 1 uM, replicate 1
# [10] = 48 h, 1 µM, compound concentration 1 uM, replicate 2
# [11] = 48 h, 10 µM, compound concentration 10 uM, replicate 1
# [12] = 48 h, 10 µM, compound concentration 10 uM, replicate 2
structure (smiles),measurement,setting,value
CC1=C(C(=O)Nc2cc3cn[nH]c3cc2F)C(c2ccc(C(F)(F)F)cc2)CC(=O)N1 (stereo unspecified),Population Apoptotic (%),[1],47%
same,Population Fragmented Nuclei (%),[1],13%
same,Population Healthy Nuclei (%),[1],43%
same,Population Hoechst High Intensity Objects (%),[1],7%
same,Population Membrane Permeable-Phenotype (%),[1],3%
same,Population Mitochondria Different-Phenotype (%),[1],63%
same,Population Mitotic Cells (%),[1],52%
same,Population Normal (%),[1],92%
same,Population Pyknosed Nuclei (%),[1],42%
same,Population Tubulin-Different-Phenotype (%),[1],29%
same,Total Cell Count,[1],402
same,Population Apoptotic (%),[2],6%
same,Population Fragmented Nuclei (%),[2],12%
same,Population Healthy Nuclei (%),[2],46%
same,Population Hoechst High Intensity Objects (%),[2],2%
same,Population Membrane Permeable-Phenotype (%),[2],12%
same,Population Mitochondria Different-Phenotype (%),[2],12%
same,Population Mitotic Cells (%),[2],93%
same,Population Normal (%),[2],97%
same,Population Pyknosed Nuclei (%),[2],40%
same,Population Tubulin-Different-Phenotype (%),[2],14%
same,Total Cell Count,[2],235
same,Population Apoptotic (%),[3],38%
same,Population Fragmented Nuclei (%),[3],12%
same,Population Healthy Nuclei (%),[3],41%
same,Population Hoechst High Intensity Objects (%),[3],10%
same,Population Membrane Permeable-Phenotype (%),[3],5%
same,Population Mitochondria Different-Phenotype (%),[3],64%
same,Population Mitotic Cells (%),[3],61%
same,Population Normal (%),[3],89%
same,Population Pyknosed Nuclei (%),[3],45%
same,Population Tubulin-Different-Phenotype (%),[3],36%
same,Total Cell Count,[3],236
same,Population Apoptotic (%),[4],16%
same,Population Fragmented Nuclei (%),[4],10%
same,Population Healthy Nuclei (%),[4],37%
same,Population Hoechst High Intensity Objects (%),[4],5%
same,Population Membrane Permeable-Phenotype (%),[4],11%
same,Population Mitochondria Different-Phenotype (%),[4],24%
same,Population Mitotic Cells (%),[4],83%
same,Population Normal (%),[4],95%
same,Population Pyknosed Nuclei (%),[4],52%
same,Population Tubulin-Different-Phenotype (%),[4],34%
same,Total Cell Count,[4],240
same,Population Apoptotic (%),[5],41%
same,Population Fragmented Nuclei (%),[5],11%
same,Population Healthy Nuclei (%),[5],41%
same,Population Hoechst High Intensity Objects (%),[5],12%
same,Population Membrane Permeable-Phenotype (%),[5],3%
same,Population Mitochondria Different-Phenotype (%),[5],46%
same,Population Mitotic Cells (%),[5],58%
same,Population Normal (%),[5],87%
same,Population Pyknosed Nuclei (%),[5],47%
same,Population Tubulin-Different-Phenotype (%),[5],29%
same,Total Cell Count,[5],443
same,Population Apoptotic (%),[6],12%
same,Population Healthy Nuclei (%),[6],63%
same,Population Hoechst High Intensity Objects (%),[6],1%
same,Population Membrane Permeable-Phenotype (%),[6],14%
same,Population Mitochondria Different-Phenotype (%),[6],8%
same,Population Mitotic Cells (%),[6],87%
same,Population Normal (%),[6],98%
same,Population Pyknosed Nuclei (%),[6],25%
same,Population Tubulin-Different-Phenotype (%),[6],17%
same,Total Cell Count,[6],274
same,Population Apoptotic (%),[7],42%
same,Population Fragmented Nuclei (%),[7],15%
same,Population Healthy Nuclei (%),[7],41%
same,Population Hoechst High Intensity Objects (%),[7],10%
same,Population Membrane Permeable-Phenotype (%),[7],6%
same,Population Mitochondria Different-Phenotype (%),[7],61%
same,Population Mitotic Cells (%),[7],57%
same,Population Normal (%),[7],89%
same,Population Pyknosed Nuclei (%),[7],42%
same,Population Tubulin-Different-Phenotype (%),[7],41%
same,Total Cell Count,[7],229
same,Population Apoptotic (%),[8],26%
same,Population Fragmented Nuclei (%),[8],11%
same,Population Healthy Nuclei (%),[8],61%
same,Population Hoechst High Intensity Objects (%),[8],2%
same,Population Membrane Permeable-Phenotype (%),[8],12%
same,Population Mitochondria Different-Phenotype (%),[8],26%
same,Population Mitotic Cells (%),[8],73%
same,Population Normal (%),[8],97%
same,Population Pyknosed Nuclei (%),[8],26%
same,Population Tubulin-Different-Phenotype (%),[8],47%
same,Total Cell Count,[8],258
same,Population Apoptotic (%),[9],29%
same,Population Fragmented Nuclei (%),[9],18%
same,Population Healthy Nuclei (%),[9],47%
same,Population Hoechst High Intensity Objects (%),[9],10%
same,Population Membrane Permeable-Phenotype (%),[9],6%
same,Population Mitochondria Different-Phenotype (%),[9],23%
same,Population Mitotic Cells (%),[9],70%
same,Population Normal (%),[9],89%
same,Population Pyknosed Nuclei (%),[9],34%
same,Population Tubulin-Different-Phenotype (%),[9],22%
same,Total Cell Count,[9],530
same,Population Apoptotic (%),[10],5%
same,Population Fragmented Nuclei (%),[10],10%
same,Population Healthy Nuclei (%),[10],77%
same,Population Hoechst High Intensity Objects (%),[10],2%
same,Population Membrane Permeable-Phenotype (%),[10],8%
same,Population Mitochondria Different-Phenotype (%),[10],3%
same,Population Mitotic Cells (%),[10],94%
same,Population Normal (%),[10],97%
same,Population Pyknosed Nuclei (%),[10],11%
same,Population Tubulin-Different-Phenotype (%),[10],15%
same,Total Cell Count,[10],488
same,Population Apoptotic (%),[11],49%
same,Population Fragmented Nuclei (%),[11],16%
same,Population Healthy Nuclei (%),[11],49%
same,Population Hoechst High Intensity Objects (%),[11],14%
same,Population Membrane Permeable-Phenotype (%),[11],7%
same,Population Mitochondria Different-Phenotype (%),[11],29%
same,Population Mitotic Cells (%),[11],50%
same,Population Normal (%),[11],85%
same,Population Pyknosed Nuclei (%),[11],33%
same,Population Tubulin-Different-Phenotype (%),[11],34%
same,Total Cell Count,[11],261
same,Population Apoptotic (%),[12],65%
same,Population Healthy Nuclei (%),[12],75%
same,Population Hoechst High Intensity Objects (%),[12],2%
same,Population Membrane Permeable-Phenotype (%),[12],6%
same,Population Mitochondria Different-Phenotype (%),[12],19%
same,Population Mitotic Cells (%),[12],34%
same,Population Normal (%),[12],97%
same,Population Pyknosed Nuclei (%),[12],8%
same,Population Tubulin-Different-Phenotype (%),[12],36%
same,Total Cell Count,[12],334
CN1CCN(Cc2cc(NC(=O)c3ccc4c(c3)CN(c3ccccc3)CC4)cc(C(F)(F)F)c2)CC1,Population Apoptotic (%),[1],37% and 18%
same,Population Fragmented Nuclei (%),[1],18% and 16%
same,Population Healthy Nuclei (%),[1],48% and 58%
same,Population Hoechst High Intensity Objects (%),[1],35% and 18%
same,Population Membrane Permeable-Phenotype (%),[1],16% and 8%
same,Population Mitotic Cells (%),[1],62% and 81%
same,Population Normal (%),[1],64% and 81%
same,Population Pyknosed Nuclei (%),[1],32% and 24%
same,Total Cell Count,[1],601 and 582
same,Population Apoptotic (%),[2],20% and 14%
same,Population Fragmented Nuclei (%),[2],4% and 5%
same,Population Healthy Nuclei (%),[2],80% and 87%
same,Population Mitochondria Different-Phenotype (%),[2],36% and 15%
same,Population Mitotic Cells (%),[2],79% and 85%
same,Population Normal (%),[2],89% and 97%
same,Population Pyknosed Nuclei (%),[2],15% and 6%
same,Total Cell Count,[2],1350 and 1353
same,Population Apoptotic (%),[5],45% and 17%
same,Population Fragmented Nuclei (%),[5],18% and 14%
same,Population Healthy Nuclei (%),[5],63% and 71%
same,Population Mitochondria Different-Phenotype (%),[5],35% and 12%
same,Population Mitotic Cells (%),[5],54% and 82%
same,Population Normal (%),[5],70% and 90%
same,Population Pyknosed Nuclei (%),[5],18% and 14%
same,Total Cell Count,[5],559 and 631
same,Population Apoptotic (%),[6],11%
same,Population Fragmented Nuclei (%),[6],13% and 16%
same,Population Healthy Nuclei (%),[6],78% and 81%
same,Population Mitotic Cells (%),[6],88%
same,Population Normal (%),[6],89% and 96%
same,Total Cell Count,[6],1856 and 2285
